Test results reported in ChEMBL document CHEMBL3112520, “Synthesis and biological evaluation of 2,5-di(7-indolyl)-1,3,4-oxadiazoles, and 2- and 7-indolyl 2-(1,3,4-thiadiazolyl)ketones as antimicrobials” (Bioorg Med Chem, 2014).
The source made the active and inactive calls. The rule behind the calls is not given here.

Experiments:
Escherichia coli = experiment: Antibacterial activity against Escherichia coli DH5[alpha] assessed as growth inhibition at late exponential phase at 200 uM after 16 hrs; assay type: functional; conditions: for inhibition of growth at 200 µM: read-out: GI
Summary of the method: (§1)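 Compounds were made up as 50 mM DMSO stocks and diluted in LB medium to 200 µM. Cultures were grown at 37 °C with 600 rpm shaking. OD600 was read every 10 min for 16 h, with LB as the blank. Samples were run in triplicate, and growth curves were compared with cells given equal amounts of DMSO.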

[1] = Inhibition of RNA polymerase-sigma factor (unknown origin) interaction at 15 uM after 1 hr by ELISA
Summary of the method: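 ELISA: purified full-length σA (250 nM in PBS) was coated overnight at 4 °C, then blocked with 1% (w/v) BSA in PBS at room temperature. After PBS/Tween-20 washes, rabbit anti-GST (1:2000) and then HRP goat anti-rabbit (1:2000) were each applied for 1 h at room temperature. TMB substrate was added, shaken for 6 min at room temperature, and absorbance read at 600 nm.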

Bacillus subtilis = experiment: Antibacterial activity against Bacillus subtilis 168 assessed as growth inhibition at late exponential phase at 200 uM after 16 hrs; assay type: functional; conditions: for growth inhibition (GI): subsp. subtilis str. 168; for inhibition of growth at 200 µM: subsp. subtilis str. 168, 16 h, read-out: GI; summary of the method: as §1
[2] = Solubility of the compound; assay type: physicochemical

Row | Structure (SMILES) | inhibition [1] [%] | solubility [2] | growth inhibition (GI) (Escherichia coli) | growth inhibition (GI) (Bacillus subtilis) | inhibition of growth at 200 µM (Escherichia coli) [%] | inhibition of growth at 200 µM (Bacillus subtilis) [%]
1 | COc1cc(OC)c2c(-c3ccc(Cl)cc3)c(C(=O)c3nnc(N(C)C)s3)[nH]c2c1 | 17.2 |  |  | inactive | 10.6 | 
2 | COc1cc(OC)c2c(-c3ccc(Br)cc3)c[nH]c2c1C(=O)NNC(=O)c1c(OC)cc(OC)c2c(-c3ccc(Br)cc3)c[nH]c12 | 39.5 |  |  |  | 37.4 | 14.3
3 | COc1cc(OC)c2c(-c3ccccc3)c(-c3ccccc3)[nH]c2c1C(=O)NNC(=O)c1c(OC)cc(OC)c2c(-c3ccccc3)c(-c3ccccc3)[nH]c12 |  | ND(Insoluble) |  |  |  | 
4 | COc1cc(OC)c2c(-c3ccc(Br)cc3)c(C(=O)c3nnc(N(C)C)s3)[nH]c2c1 | 19 |  |  | inactive | 16.8 | 
5 | COc1cc(OC)c2c(-c3ccccc3)c(-c3ccccc3)[nH]c2c1C(=O)C(=O)NNC(=O)C(=O)c1c(OC)cc(OC)c2c(-c3ccccc3)c(-c3ccccc3)[nH]c12 |  | ND(Insoluble) |  |  |  | 

More lines, main results first:

Row | inhibition [1] [%] | solubility [2] | Structure (SMILES) | growth inhibition (GI) (Escherichia coli) | growth inhibition (GI) (Bacillus subtilis) | inhibition of growth at 200 µM (Escherichia coli) [%] | inhibition of growth at 200 µM (Bacillus subtilis) [%]
6 | 17.8 |  | COc1cc(OC)c2c(-c3ccc(Cl)cc3)c[nH]c2c1-c1nnc(-c2c(OC)cc(OC)c3c(-c4ccc(Cl)cc4)c[nH]c23)o1 | inactive | inactive |  | 
7 | 20.8 |  | COc1cc(OC)c2c(-c3ccc(Br)cc3)c(C(=O)C(=O)NNC(=S)N(C)C)[nH]c2c1 |  |  | 70 | 69.9
8 |  | ND(Insoluble) | COc1cc(OC)c2c(-c3ccccc3)c(-c3ccccc3)[nH]c2c1-c1nnc(-c2nnc(-c3c(OC)cc(OC)c4c(-c5ccccc5)c(-c5ccccc5)[nH]c34)o2)o1 |  |  |  | 
9 | 62.6 |  | COc1cc(OC)c2c(-c3ccc(Cl)cc3)c[nH]c2c1C(=O)NNC(=O)c1c(OC)cc(OC)c2c(-c3ccc(Cl)cc3)c[nH]c12 | inactive |  |  | 29.8
10 | 16.8 |  | COc1cc(OC)c2c(-c3ccc(Br)cc3)c[nH]c2c1-c1nnc(-c2c(OC)cc(OC)c3c(-c4ccc(Br)cc4)c[nH]c23)o1 | inactive | inactive |  | 
11 |  | ND(Insoluble) | COc1cc(OC)c2c(-c3ccccc3)c(-c3ccccc3)[nH]c2c1-c1nnc(-c2c(OC)cc(OC)c3c(-c4ccccc4)c(-c4ccccc4)[nH]c23)o1 |  |  |  | 
12 |  | ND(Insoluble) | COc1cc(OC)c2c(-c3ccccc3)c(-c3ccccc3)[nH]c2c1C(=O)NNC(=O)C(=O)NNC(=O)c1c(OC)cc(OC)c2c(-c3ccccc3)c(-c3ccccc3)[nH]c12 |  |  |  | 
13 | 20.4 |  | COc1cc(OC)c2c(-c3ccc(Cl)cc3)c(C(=O)C(=O)NNC(=S)N(C)C)[nH]c2c1 |  |  | 47 | 32.5
